Measured values from ChEMBL document CHEMBL1130342, “Synthesis and evaluation of 2-(arylamino)imidazoles as alpha 2-adrenergic agonists” (J Med Chem, 1997).

Legend:
[1] = molecular target: T1, Adrenergic receptor alpha-1 (Homo sapiens, UniProt P35348+P25100+P35368); assay: Displacement of prazosin from Alpha-1 adrenergic receptors of human cerebral cortex homogenate; type: tissue-based
T1 sequence (P35348 whole entry): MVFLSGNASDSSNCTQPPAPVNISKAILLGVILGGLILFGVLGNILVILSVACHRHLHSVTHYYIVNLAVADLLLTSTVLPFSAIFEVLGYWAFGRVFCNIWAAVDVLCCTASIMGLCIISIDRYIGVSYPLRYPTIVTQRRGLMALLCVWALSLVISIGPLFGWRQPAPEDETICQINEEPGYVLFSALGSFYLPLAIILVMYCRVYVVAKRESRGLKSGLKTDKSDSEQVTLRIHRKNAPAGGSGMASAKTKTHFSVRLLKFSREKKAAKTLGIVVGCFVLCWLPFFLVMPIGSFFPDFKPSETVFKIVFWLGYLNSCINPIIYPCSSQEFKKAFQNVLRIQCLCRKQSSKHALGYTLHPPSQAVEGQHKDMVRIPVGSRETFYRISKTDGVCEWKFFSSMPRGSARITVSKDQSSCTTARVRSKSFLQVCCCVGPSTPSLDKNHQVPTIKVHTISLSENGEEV
T1 sequence (P25100 whole entry): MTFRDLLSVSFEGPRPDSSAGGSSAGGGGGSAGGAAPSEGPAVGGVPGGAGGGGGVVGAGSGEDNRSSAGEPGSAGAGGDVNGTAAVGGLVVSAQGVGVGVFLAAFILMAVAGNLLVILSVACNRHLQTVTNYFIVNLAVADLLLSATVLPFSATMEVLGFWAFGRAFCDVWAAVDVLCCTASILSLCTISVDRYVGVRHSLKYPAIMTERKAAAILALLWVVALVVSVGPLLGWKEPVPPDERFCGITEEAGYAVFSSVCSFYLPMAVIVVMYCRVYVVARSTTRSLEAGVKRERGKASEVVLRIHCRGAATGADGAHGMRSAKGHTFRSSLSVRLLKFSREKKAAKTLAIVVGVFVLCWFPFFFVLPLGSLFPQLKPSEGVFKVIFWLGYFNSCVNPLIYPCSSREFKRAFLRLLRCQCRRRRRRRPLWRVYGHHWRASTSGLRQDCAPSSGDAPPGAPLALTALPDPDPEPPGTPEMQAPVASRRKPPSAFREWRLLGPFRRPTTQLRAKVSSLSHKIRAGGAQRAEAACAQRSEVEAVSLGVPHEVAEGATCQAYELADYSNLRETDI
T1 sequence (P35368 whole entry): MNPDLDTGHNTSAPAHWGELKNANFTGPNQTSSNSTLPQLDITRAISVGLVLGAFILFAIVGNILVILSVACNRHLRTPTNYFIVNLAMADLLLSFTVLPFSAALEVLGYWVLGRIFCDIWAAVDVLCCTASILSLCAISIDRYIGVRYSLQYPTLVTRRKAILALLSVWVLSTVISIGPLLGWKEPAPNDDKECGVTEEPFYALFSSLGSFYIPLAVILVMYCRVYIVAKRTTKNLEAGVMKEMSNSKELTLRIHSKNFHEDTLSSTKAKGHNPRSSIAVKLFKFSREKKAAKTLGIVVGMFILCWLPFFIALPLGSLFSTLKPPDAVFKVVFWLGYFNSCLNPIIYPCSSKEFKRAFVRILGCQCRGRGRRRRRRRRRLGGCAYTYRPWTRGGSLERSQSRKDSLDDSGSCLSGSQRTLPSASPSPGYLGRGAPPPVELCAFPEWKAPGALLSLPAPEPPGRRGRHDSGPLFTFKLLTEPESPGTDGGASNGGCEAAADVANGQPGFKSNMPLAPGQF
Procedure, shortened: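 Membranes from human cerebral cortex, giving a mixed α1 subtype population; affinity from competition against radiolabeled prazosin; nonlinear least-squares curve fitting; at least three separate determinations.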

[2] = molecular target: T2, Alpha-2C adrenergic receptor (Homo sapiens, UniProt P18825); assay: Displacement of rauwolscine from human Alpha-2C adrenergic receptor expressed in CHO cells; type: cell-based
T2 sequence (P18825 whole entry): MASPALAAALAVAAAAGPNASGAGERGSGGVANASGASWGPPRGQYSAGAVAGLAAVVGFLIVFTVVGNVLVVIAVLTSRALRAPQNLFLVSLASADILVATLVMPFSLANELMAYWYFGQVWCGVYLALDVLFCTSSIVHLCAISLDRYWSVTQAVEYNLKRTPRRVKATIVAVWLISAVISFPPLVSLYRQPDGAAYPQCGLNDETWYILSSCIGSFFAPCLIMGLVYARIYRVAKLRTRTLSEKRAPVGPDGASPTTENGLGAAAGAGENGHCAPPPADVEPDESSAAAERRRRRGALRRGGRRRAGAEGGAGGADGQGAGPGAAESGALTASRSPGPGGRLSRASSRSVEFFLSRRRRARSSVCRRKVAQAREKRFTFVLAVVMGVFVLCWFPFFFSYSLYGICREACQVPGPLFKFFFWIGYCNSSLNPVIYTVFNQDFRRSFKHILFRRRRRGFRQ
Procedure, shortened: (§1)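 Membranes of CHO cells expressing human α2A (CHO-C10), human α2C (CHO-C4) or rat α2B (CHO-RNG) receptor; competition against radiolabeled rauwolscine; affinity constants by nonlinear least-squares curve fitting; at least three separate determinations.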

[3] = molecular target: T3, Alpha-2B adrenergic receptor (Rattus norvegicus, UniProt P19328); assay: Displacement of rauwolscine from rat Alpha-2B adrenergic receptor expressed in CHO cells; type: cell-based; procedure, shortened: as §1
T3 sequence (P19328 whole entry): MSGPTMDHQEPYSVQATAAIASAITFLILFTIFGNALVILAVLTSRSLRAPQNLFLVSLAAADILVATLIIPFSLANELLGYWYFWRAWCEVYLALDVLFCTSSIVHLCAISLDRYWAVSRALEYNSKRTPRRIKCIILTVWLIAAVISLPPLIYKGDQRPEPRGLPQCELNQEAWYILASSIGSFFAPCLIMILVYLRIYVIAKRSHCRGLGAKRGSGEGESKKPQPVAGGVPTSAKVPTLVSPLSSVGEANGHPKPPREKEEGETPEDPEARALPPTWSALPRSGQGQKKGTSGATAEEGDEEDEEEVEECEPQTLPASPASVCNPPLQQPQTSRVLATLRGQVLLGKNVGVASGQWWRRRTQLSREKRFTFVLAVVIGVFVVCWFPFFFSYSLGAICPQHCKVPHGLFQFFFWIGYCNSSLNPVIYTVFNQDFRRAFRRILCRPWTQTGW

[4] = molecular target: T4, Alpha-2A adrenergic receptor (Homo sapiens, UniProt P08913); assay: Displacement of rauwolscine from human Alpha-2A adrenergic receptor expressed in CHO cells; type: cell-based; procedure, shortened: as §1
T4 sequence (P08913 whole entry): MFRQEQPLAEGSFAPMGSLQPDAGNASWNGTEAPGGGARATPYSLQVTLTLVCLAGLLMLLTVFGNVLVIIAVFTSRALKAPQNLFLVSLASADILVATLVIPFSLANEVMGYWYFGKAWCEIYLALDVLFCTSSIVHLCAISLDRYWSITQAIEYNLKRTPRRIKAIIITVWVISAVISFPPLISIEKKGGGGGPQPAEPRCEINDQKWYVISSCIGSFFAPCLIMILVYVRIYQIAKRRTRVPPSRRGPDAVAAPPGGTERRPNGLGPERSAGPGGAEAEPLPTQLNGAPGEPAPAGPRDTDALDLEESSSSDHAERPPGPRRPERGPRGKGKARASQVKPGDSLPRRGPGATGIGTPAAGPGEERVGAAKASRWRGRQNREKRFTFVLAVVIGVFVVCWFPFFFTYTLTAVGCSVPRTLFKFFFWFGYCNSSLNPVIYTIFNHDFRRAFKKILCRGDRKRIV

[5] = molecular target: T4, Alpha-2A adrenergic receptor; assay: Effective concentration at Alpha-2A adrenergic receptor from CHO-C10 cells; type: functional, cell-based
Procedure, shortened: (§2)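 Functional agonist response measured by Cytosensor microphysiometry in CHO cells expressing α2A (CHO-C10) or rat α2B (CHO-RNG) adrenoceptor.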

[6] = molecular target: T3, Alpha-2B adrenergic receptor; assay: Effective Concentration at Alpha-2B adrenergic receptor from CHO-RNG cells; type: functional, cell-based; procedure, shortened: as §2
[7] = molecular target: T5, Alpha-2B adrenergic receptor (Rattus norvegicus) (UniProt P19328); assay: Intrinsic activity relative to Norepinephrine at Alpha-2B adrenergic receptor from CHO-RNG cells; type: cell-based; procedure, shortened: as §2
T5 sequence (whole entry): T3 sequence (P19328 whole entry)

[8] = molecular target: T2, Alpha-2C adrenergic receptor; assay: Effective concentration at Alpha-2C adrenergic receptor from CHO-C4 cells; type: functional, cell-based
Procedure, shortened: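 Functional agonist assay in CHO cells expressing the human α2C-adrenoceptor (CHO-C4). Responses were read on a Cytosensor microphysiometer.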

[9] = molecular target: T6, Alpha-2A adrenergic receptor (Homo sapiens) (UniProt P08913); assay: Intrinsic activity relative to Norepinephrine at Alpha-2A adrenergic receptor from CHO-C10 cells; type: cell-based; procedure, shortened: as §2
T6 sequence (whole entry): T4 sequence (P08913 whole entry)

[10] = molecular target: T7, Alpha-2C adrenergic receptor (Homo sapiens) (UniProt P18825); details: CHO-C4
T7 sequence (whole entry): T2 sequence (P18825 whole entry)

Row | SMILES | Ki [1] | Ki [2] | Ki [3] | Ki [4] | EC50 [5] | EC50 [6] | IA [7] | EC50 [8] | IA [9] | IA [10]
1 | Clc1cccc(Cl)c1Nc1ncc[nH]1 | 6000 nM | 1100 nM | – | – | – | – | – | – | – | –
2 | c1c[nH]c(Nc2ccc3nccnc3c2)n1 | > 100000 nM | 8800 nM | 9300 nM | 3100 nM | – | – | – | – | – | –
3 | COc1c(C(C)(C)C)cc(C)c(Nc2ncc[nH]2)c1C | 4200 nM | – | – | – | > 5000 nM | 1100 nM | 0.65 | > 5000 nM | – | –
4 | COc1ccc(Nc2ncc[nH]2)c(C)c1OC | 6600 nM | 1500 nM | 2500 nM | 130 nM | – | – | – | – | – | –
5 | Cc1c(Nc2ncc[nH]2)ccc2c1NCCO2 | 16000 nM | – | 421 nM | 6 nM | 124 nM | 470 nM | 0.88 | 110 nM | 0.49 | 0.64
6 | c1c[nH]c(Nc2ccc3[nH]cnc3c2)n1 | 24000 nM | 400 nM | 640 nM | 76 nM | – | – | – | – | – | –
7 | Cc1c(Nc2ncc[nH]2)ccc2nccnc12 | > 28000 nM | 340 nM | 1200 nM | – | – | – | – | – | – | –
8 | Brc1ccccc1Nc1ncc[nH]1 | 11000 nM | – | 1500 nM | 210 nM | – | – | – | – | – | –
9 | Brc1c(NC2=NCCN2)ccc2nccnc12 [BRIMONIDINE] | 1800 nM | – | – | – | – | – | 0.89 | – | 0.91 | 0.82
10 | COc1cc(C)c(Nc2ncc[nH]2)cc1C(C)(C)C | 16000 nM | 290 nM | 380 nM | 39 nM | – | – | – | – | – | –
11 | Cc1c(Nc2ncc[nH]2)ccc2c1OCCO2 | 2100 nM | – | – | – | 8.7 nM | 41 nM | 1 | 6.6 nM | 0.89 | 0.5
12 | COc1ccc(Nc2ncc[nH]2)c(C)c1 | 8400 nM | – | – | – | – | – | – | – | – | –
13 | Brc1c(Nc2ncc[nH]2)ccc2nccnc12 | > 100000 nM | > 10000 nM | > 10000 nM | – | – | – | – | – | – | –
